Test system: MS2 coat protein
Assay: apparent Kd, MS2 coat protein; higher = weaker binding; RNA-MaP array; theophylline 2 mM where present
Summary of the method: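 The apparent Kd is reported as the median of filtered per-cluster binding-curve fits. To get these curves, designs transcribed by stalled E. coli RNA polymerase on Illumina sequencing-chip clusters were titrated with SNAP-549-labelled MS2 coat protein from 0.7 or 1.5 nM, doubling to 3 µM. Titrations were run without and then with constant ligand in 100 mM Tris-HCl pH 7.5, 80 mM KCl, 4 mM MgCl2, BSA, DTT, yeast tRNA and Tween-20, and green signal was normalised to red-channel RNA signal and control-cluster median Fmax.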

[1] = designed as: ON switch for theophylline, no ligand
[2] = ligand present: theophylline, designed as: ON switch for theophylline
[3] = designed as: OFF switch for theophylline, no ligand
[4] = ligand present: theophylline, designed as: OFF switch for theophylline

Sequence | apparent Kd [1] [nM] | apparent Kd [2] [nM] | apparent Kd [3] [nM] | apparent Kd [4] [nM]
UAAAUAAUCUGGGUGUAGGUAAUAACAGAUACCAGCCAGAUAACUGGCCCUUGGCAGCUGAUAACAUGAGGAUCACCCAUGUAAA | 80.5 | 224 | – | –
CGUAUUGUAACUGAUACCAGUGUACUGACAUGAGGAUCACCCAUGUUGGGUUUUGUUGUACACCCUUGGCAGCAGAAUCAAUACG | – | – | 68.7 | 122
UCUUACUAUAGUGAUACCAGACGUACAUGAGGAUCACCCAUGUUACAUUCUUGGUUAAAAGUCCCUUGGCAGCACGAUUUGUUCG | – | – | 9.28 | 9.5
AUCUCAUAGAGUGAUACCAGACUACAUGAGGAUCACCCAUGUUAGAUUUAAAUAUCAUUUGUCCCUUGGCAGCACAUUAAGUACA | 12.9 | 11.5 | – | –
ACGAACGAUAGUGAUACCAGACGUACAUGAGGAUCACCCAUGUUAUACACAUGGUUUAUUGUCCCUUGGCAGCACGUUAAGUUCG | – | – | 274 | 295
AGCAUGUUAUCAGAUACCAGACAUCUUUUAAAACAUAUUACAUGAGGAUCACCCAUGUUGGUCCCUUGGCAGCUGAAAUAUUUCA | 272 | 39.8 | – | –
AUUAUCAUGGUCAUAUAUAUUUCGUCAGAUACCAGACUAGAUAUAGUCCCUUGGCAGCUGUUACAUGAGGAUCACCCAUGUUAUU | – | – | 121 | 44.5
GCUGUAAGUGCAGAUACCAGCAAGUGAUAUUUCAUAUGACAUGAGGAUCACCCAUGUAACUGCCCUUGGCAGCUGCACUUACAGC | 213 | 24.9 | – | –
ACUCGGUAUGUCUAAUACCGAGAGUAUGAUACCAGUAUGGUGACAUACCCUUGGCAGCAUGGGACAUGAGGAUCACCCAUGUGUU | 538 | 505 | – | –
GCACGACAUGAGGAUCACCCAUGUGCAGAUACCAGUAAUGUAUAUUACCCUUGGCAGCUGAGUAGAUCUGGAGGGCUAUAGGUAA | 13.8 | 20.8 | – | –
AUAACAUGAGGAUCACCCAUGUAAGCAGAUACCAGCUAGGAAACUAGCCCUUGGCAGCUGCAAGGUGAUCCUAAUGCAGCUGCAA | – | – | 154 | 119
UGCAUCAUAAUCAUGUAGGUGCUAGGUGAUACCAGCAUCGAAAGAUGCCCUUGGCAGCACCAACAUGAGGAUCACCCAUGUAAUA | 216 | 97.1 | – | –
GGUGAUCCGUAUCACCGGAUCACCGGUGAUACCAGCAUCGAAAGAUGCCCUUGGCAGCACCAACAUGAGGAUCACCCAUGUAAUA | 165 | 26.4 | – | –
GAUGAUAUUGCAGAUACCAGACACAUGAGGAUCACCCAUGUCGCUGGGUUACUGGAUCGUGUCCCUUGGCAGCUGCGAUAUCAUC | – | – | 286 | 69.4
AGCUCAGAGAGUGAUACCAGACUACAUGAGGAUCACCCAUGUUACUUUUAAAUAUCAUGAGUCCCUUGGCAGCACAAGAAGAGCA | – | – | 81 | 168
CUUAUAGUAACUGAUACCAGUGUACUGACAUGAGGAUCACCCAUGUUGGGUUUUGUUGUACACCCUUGGCAGCAGAAUCUAUAAG | – | – | 69.5 | 86.6
AUUUAUUGUCGUGAUACCAGACAUACAUGAGGAUCACCCAUGUUAAGUAACUUUUUUCAGGUCCCUUGGCAGCACUUUUUAAUUA | 17.3 | 13.9 | – | –
CUCGAGGCCGGUGAUACCAGACACGAAACUAUACAUGAGGAUCACCCAUGUCAAACAACGGUCCCUUGGCAGCAUGGGUGUAUCC | 68.9 | 64.5 | – | –
ACCUACACGGAGACGUGUAGGAGUAAUGAUACCAGCAUGGAGACAUGCCCUUGGCAGCGUUACAUGAGGAUCACCCAUGUGGUGC | – | – | 21.1 | 483
UCGUGUAUUUCGGAUACCAGUGAAAUCGAUACAUGAGGAUCACCCAUGUGAGAGGAUGUACACCCUUGGCAGCUGUCUGUAUCUG | 16.3 | 15.2 | – | –
AUAAGUAAUGUUUCGUGUUUUAUUACAGAUACCAGACUAUACGUUGUCCCUUGGCAGCUGGAUUACAUGAGGAUCACCCAUGUUG | – | – | 19.5 | 35.1
CCAUAAGUAACUGAUACCAGUGUACUGACAUGAGGAUCACCCAUGUUGGGUUUUGUUGUACACCCUUGGCAGCAGAAUCUUGUGG | – | – | 63 | 90.3
UGGUUUGUGAUGGAUACCAGCAGAGAAAACGUUUAUCCUAACAUGAGGAUCACCCAUGUAUGCCCUUGGCAGCUGUUGUGGGCUA | – | – | 32 | 34.9
GCACCAGGUACGGAUACCAGCUAUAGGCCCAAUGGGCGACAUGAGGAUCACCCAUGUGAUGGCCCUUGGCAGCUGUACCUGGUGC | 211 | 24.1 | – | –
UCUACAUGAGGAUCACCCAUGUGCCAUGAUACCAGACAUGAAAAUGUCCCUUGGCAGCAUGGGUAGCGCAUCCGAAAGGAUGCGU | 32.2 | 657 | – | –
